Reference: paper PMC6677593 (Molecular cancer therapeutics, 2019)
Like-named read-outs stand apart in the source and are kept apart here.

Experiments:
[1] = target: T1, glucocorticoid receptor (GR) (Homo sapiens, UniProt P04150); assay: GR antagonism assay; assay type: biochemical; settings: read-out: antagonism to GR
T1 sequence (P04150 1-777): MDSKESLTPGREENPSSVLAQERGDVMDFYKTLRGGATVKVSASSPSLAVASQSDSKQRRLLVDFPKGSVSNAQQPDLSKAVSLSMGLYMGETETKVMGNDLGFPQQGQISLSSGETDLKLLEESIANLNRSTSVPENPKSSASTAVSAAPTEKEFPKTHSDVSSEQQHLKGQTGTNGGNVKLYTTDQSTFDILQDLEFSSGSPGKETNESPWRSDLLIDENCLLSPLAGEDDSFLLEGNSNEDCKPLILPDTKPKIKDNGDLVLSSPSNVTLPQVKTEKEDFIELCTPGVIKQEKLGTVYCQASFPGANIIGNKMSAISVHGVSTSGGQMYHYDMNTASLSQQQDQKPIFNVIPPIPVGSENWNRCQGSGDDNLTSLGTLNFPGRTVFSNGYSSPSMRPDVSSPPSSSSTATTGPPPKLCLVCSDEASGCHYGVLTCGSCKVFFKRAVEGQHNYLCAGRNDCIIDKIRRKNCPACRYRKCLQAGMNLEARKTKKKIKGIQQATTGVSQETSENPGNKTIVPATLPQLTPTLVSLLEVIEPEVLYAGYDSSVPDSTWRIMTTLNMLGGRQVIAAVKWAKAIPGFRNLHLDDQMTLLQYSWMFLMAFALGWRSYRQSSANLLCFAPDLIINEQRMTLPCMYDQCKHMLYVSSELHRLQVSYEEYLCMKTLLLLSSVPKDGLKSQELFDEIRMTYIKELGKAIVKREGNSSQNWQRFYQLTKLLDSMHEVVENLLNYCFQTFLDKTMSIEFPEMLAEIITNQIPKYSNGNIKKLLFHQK

[2] = tested on: STAT3-Luc reporter in BT-549 and MDA-MB-231 cells; assay: STAT3-luc reporter gene assay; assay type: cell-based, Human; settings: BT-549, EC359 50 nM pretreatment 1 h
Method in brief: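 MDA-MB-231 and BT-549 lines stably transduced with a STAT3-firefly luciferase reporter lentivirus were serum-starved for 24 h and pretreated with test compound (50 nM) for 1 h. They were then stimulated with LIF, CTF1, OSM or CNTF at indicated concentrations for 24 h. Lysates in passive lysis buffer were read by dual-luciferase luminescence; n=3.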

[3] = tested on: MDA-MB-231 xenograft tumors; assay: MDA-MB-231 xenograft study; assay type: in vivo, athymic nude mice; settings: 5 mg/kg/day s.c. 3 days/week
[4] = human
[5] = tested on: salmonella typhimurium strains TA98, TA100, TA1535, TA1537 and E.coli combo; assay: Ames test; settings: with and without metabolic activation, OECD guideline no.471
[6] = rats
[7] = human; remark: listed apart in the source
[8] = target: CYP 2D6 (Homo sapiens, UniProt P10635)
Chain of CYP 2D6 (P10635 whole entry): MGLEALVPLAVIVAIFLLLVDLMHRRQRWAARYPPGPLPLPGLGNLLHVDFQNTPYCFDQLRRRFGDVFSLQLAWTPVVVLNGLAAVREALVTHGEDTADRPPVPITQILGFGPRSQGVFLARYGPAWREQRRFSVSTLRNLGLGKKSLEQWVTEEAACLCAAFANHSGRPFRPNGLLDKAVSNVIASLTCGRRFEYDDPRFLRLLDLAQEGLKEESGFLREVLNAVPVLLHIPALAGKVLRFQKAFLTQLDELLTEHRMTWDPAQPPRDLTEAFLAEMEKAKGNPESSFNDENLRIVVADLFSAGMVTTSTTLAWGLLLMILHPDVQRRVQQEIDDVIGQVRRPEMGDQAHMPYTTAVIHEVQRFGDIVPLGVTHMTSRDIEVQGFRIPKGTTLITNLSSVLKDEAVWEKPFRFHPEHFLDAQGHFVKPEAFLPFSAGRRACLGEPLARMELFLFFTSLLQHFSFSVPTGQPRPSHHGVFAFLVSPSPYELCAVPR

[9] = intraperitoneal and oral dosing
[10] = tested on: MDA-MB-231 and SUM-159 cells; assay: Clonogenic survival assay; assay type: cell-based, Human; settings: EC359 20 nM
[11] = tested on: MDA-MB-231 and BT-549 cells; assay: Annexin V/PI staining; assay type: cell-based, Human
[12] = tested on: LIFR downstream signaling in MDA-MB-231 and BT-549 cells; assay: Western blotting of LIFR downstream signaling; assay type: cell-based, Human
Method in brief: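 After 24 h serum starvation and 1 h pretreatment with test compound (100 nM), cells were stimulated for 10 min with LIF (MDA-MB-231, BT-549), or with OSM or CNTF at 10 ng (BT-549). For downstream kinases, cells were treated with 100 nM. Lysates were made in RIPA with protease/phosphatase inhibitors and blotted with ECL detection. p-STAT3 bands were quantified, normalized to total STAT3 and expressed as fold over control.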

[13] = human; remark: listed apart in the source
[14] = target: T2, GR (Homo sapiens, UniProt P04150); assay: In vitro steroid receptor binding assays; settings: receptor binding studies (Fig. 1C)
T2 sequence (P04150 1-777): T1 sequence (P04150 1-777)

[15] = tested on: BT-549 cells; assay: MTT cell viability assay on BT-549 cells; assay type: cell-based, Human; settings: BT-549 model cells (Fig. 1B)
[16] = tested on: ALDH+ (CSCs) and ALDH− (non CSCs) cells; assay: Cell Titer-Glo viability of CSCs and non CSCs; assay type: cell-based, Human; settings: 3 days
[17] = tested on: TNBC PDX tumors; assay: TNBC patient derived xenograft; assay type: in vivo, SCID mice; settings: 10 mg/kg/day s.c. 3 days/week
[18] = target: Recombinant human LIF (Homo sapiens, UniProt P15018); assay: Surface plasmon resonance; assay type: binding; settings: SPR
Chain of Recombinant human LIF (P15018 23-202): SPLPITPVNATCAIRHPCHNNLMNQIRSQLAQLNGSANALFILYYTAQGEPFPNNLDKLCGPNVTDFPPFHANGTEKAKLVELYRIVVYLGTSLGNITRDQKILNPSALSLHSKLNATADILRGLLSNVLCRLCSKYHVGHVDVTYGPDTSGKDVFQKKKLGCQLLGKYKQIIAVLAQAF

[19] = tested on: CSCs from MDA-MB-231 and BT-549 cells; assay: Extreme limiting dilution assay; assay type: cell-based, Human; settings: 10 days
Method in brief: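 ALDH+ CSCs were sorted by ALDEFLUOR flow cytometry and grown in supplemented MammoCult. They were seeded at 100, 50, 20, 10, 5 and 1 cells/well on ultra-low attachment plates with vehicle or test compound. After 10 days, wells with spheres were scored at each density, and stem cell frequency was estimated by ELDA analysis.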

[20] = tested on: MDA-MB-231 and BT-549 cells; assay: Matrigel invasion chamber assay; assay type: cell-based, Human; settings: EC359 25 nM, 22 h
[21] = tested on: TNBC cells (BT-549, SUM-159, MDA-MB-231, HCC1937, MDA-MB-468, HCC1806); assay: MTT cell viability assay in TNBC cells; assay type: cell-based, Human; settings: read-out: IC50, cell viability of TNBC cells, 5 days
[22] = tested on: MDA-MB-231 and BT-549 cells; settings: 72 h

Which IC50 [1] does the source give for C#CC(F)(F)[C@]1(O)CC[C@H]2[C@@H]3CCC4=CC(=O)CCC4=C3[C@@H](c3ccc(C4CC4)cc3)C[C@@]21C [EC330] here?
The IC50 was 79.8 nM.

With C#CC(F)(F)[C@]1(O)CC[C@H]2[C@@H]3CCC4=CC(=O)CCC4=C3[C@@H](c3ccc(-c4c(C)cc(C)cc4C)cc3)C[C@@]21C [EC359] as the molecule, how does the “LIF stimulated STAT3 reporter activity” value [2] read?
Its value is “inhibited”.

And the “OSM, CNTF and CTF1 mediated STAT3 activity” value [2]?
The value was “blocked”.

And the “body weights of mice” value [3]?
Its value is “remained unchanged”.

And the “proliferating cells (Ki-67 positive cells) in tumors” value [3]?
Its value is “fewer proliferating cells”.

What about the “tumor progression (tumor volume)” value [3] of the same molecule?
Its value is “significantly reduced”.

And the “activation of STAT3 target genes in tumors” value ([3]; RT-qPCR)?
The value was “significant decrease”.

And the plasma protein binding [4]?
Its plasma protein binding is “high”.

And the “mutagenicity (Ames test)” value [5]?
The value was “non-mutagenic”.

What about the AUC0-inf ([6]; IV 5 mg/kg) of the same molecule?
The AUC0-inf was 15573.91 ng·h/mL.

What about the AUC0-last ([6]; IV 5 mg/kg) of the same molecule?
Its AUC0-last is 15544.36 ng·h/mL.

What about the T½ ([6]; IV 5 mg/kg) of the same molecule?
The T½ was 3.86 h.

What about the “mean C0” value ([6]; IV 5 mg/kg) of the same molecule?
The value was 74669.11 ng/mL.

And the AUC0-inf ([6]; oral 10 mg/kg)?
The AUC0-inf was 3876.82 ng·h/mL.

What about the AUC0-last ([6]; oral 10 mg/kg) of the same molecule?
The AUC0-last was 3792.26 ng·h/mL.

And the Tmax ([6]; oral 10 mg/kg)?
The Tmax was 2.67 h.

What about the “mean Cmax” value ([6]; oral 10 mg/kg) of the same molecule?
The value was 919.50 ng/mL.

And the plasma stability [7]?
The plasma stability was “moderate”.

What about the “CYP 2D6 inhibition” value [8] of the same molecule?
The value was “inhibits 2D6”.

What about the “bioavailability (PK)” value [9] of the same molecule?
The value was “Good bioavailability”.

And the colony formation ability [10]?
Its colony formation ability is “significantly reduced”.

And the “Annexin V positive cells” value [11]?
The value was “significantly increased”.

And the “STAT3 activation by OSM and CNTF (phosphorylation)” value ([12]; BT-549, EC359 100 nM 1 h, then OSM or CNTF 10 ng, 10 min)?
The value was “reduced”.

And the “LIF activation of STAT3 (phosphorylation)” value ([12]; EC359 100 nM 1 h, then LIF 10 min, BT-549 and MDA-MB-231)?
The value was “substantially reduced”.

And the Metabolic stability [13]?
Its Metabolic stability is “moderate”.

And the “affinity to GR” value [14]?
The value was “lack of affinity”.

What about the “inhibitory activity in cell viability assay” value [15] of the same molecule?
Its value is “significant inhibitory activity on par with EC330”.

What about the “viability of ALDH+ and ALDH− cells” value [16] of the same molecule?
Its value is “similarly inhibited”.

And the body weight [17]?
Its body weight is “did not affected”.

And the “proliferating cells (Ki-67) in PDX tumors” value [17]?
Its value is “fewer proliferating cells”.

And the “tumor progression (tumor volume)” value [17]?
Its value is “significantly reduced”.

And the “binding to LIF” value [18]?
Its value is “binding to LIFR, but not LIF”.

And the “self renewal of CSCs” value [19]?
The value was “significantly reduced”.

What about the invasion potential [20] of the same molecule?
The invasion potential was “significantly reduced”.

What about the IC50 [21] of the same molecule?
Its IC50 is 10 to 50 nM.

And the “caspase 3/7 activity” value [22]?
Its value is “significantly increased”.
